Source: ChEMBL document CHEMBL1144254, “Synthesis and SAR of novel 4,5-diarylimidazolines as potent P2X7 receptor antagonists” (Bioorg Med Chem Lett, 2005)

These compounds were tested on U373 MG (assay: Inhibitory concentration against YOPRO-1 dye uptake in U373MG cells stably expressing human P2X purinoceptor 7 using fluorescence assay).
Assay type: functional, cell-based, U-373MG ATCC
Procedure, shortened: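 U373 cells stably expressing human P2X7 were grown overnight on collagen-coated plates at 35,000 cells/well. They were then preincubated 20 min at 37°C with increasing compound concentrations, in duplicate, in Mg²⁺/Ca²⁺-free HBSS. YO-PRO-1 iodide and then Bz-ATP were added, followed by 1.5 h at 37°C. Fluorescence was read at 485/530 nm against a no-compound control, and IC50 came from a nonlinear sigmoidal fit; means of duplicates, one or two experiments.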

SMILES | IC50
c1ccc([C@H]2N=C(C3Cc4ccccc4C3)N[C@H]2c2ccccc2)cc1 | 50 nM
Cc1ccc(CC2=N[C@H](c3ccccc3)[C@H](c3ccccc3)N2)cc1 | 80 nM
c1ccc([C@H]2N=C(CC3Cc4ccccc4C3)N[C@H]2c2ccccc2)cc1 | 240 nM
Fc1ccc(CCC2=N[C@H](c3ccccc3)[C@H](c3ccccc3)N2)cc1F | 120 nM
Clc1cccc(CCC2=N[C@H](c3ccccc3)[C@H](c3ccccc3)N2)c1 | 120 nM
Fc1cccc(CCC2=N[C@H](c3ccccc3)[C@H](c3ccccc3)N2)c1 | 40 nM
Cc1ccc(CCC2=N[C@H](c3ccccc3)[C@H](c3ccccc3)N2)cc1 | 2190 nM
Fc1ccc(CC2=N[C@H](c3ccccc3)[C@H](c3ccccc3)N2)cc1 | 80 nM
Clc1ccc(CC2=N[C@H](c3ccccc3)[C@H](c3ccccc3)N2)cc1 | 270 nM
Fc1cccc(CC2=N[C@H](c3ccccc3)[C@H](c3ccccc3)N2)c1 | 80 nM
COc1ccc(CCC2=N[C@H](c3ccccc3)[C@H](c3ccccc3)N2)cc1 | > 3000 nM
COc1ccc(CCC2=N[C@H](c3ccccc3)[C@H](c3ccccc3)N2)cc1OC | > 3000 nM
FC(F)(F)c1ccc(CC2=N[C@H](c3ccccc3)[C@H](c3ccccc3)N2)cc1 | 400 nM
Clc1cccc(CC2=N[C@H](c3ccccc3)[C@H](c3ccccc3)N2)c1 | 30 nM
Fc1ccc(CC2=N[C@H](c3ccccc3)[C@H](c3ccccc3)N2)cc1F | 30 nM
Fc1ccc(CCC2=N[C@H](c3ccccc3)[C@H](c3ccccc3)N2)cc1 | 220 nM
COc1cccc(CC2=N[C@H](c3ccccc3)[C@H](c3ccccc3)N2)c1OC | > 3000 nM
Clc1ccc(CCC2=N[C@H](c3ccccc3)[C@H](c3ccccc3)N2)cc1Cl | 1400 nM
Clc1ccc(CCC2=N[C@H](c3ccccc3)[C@H](c3ccccc3)N2)cc1 | > 1000 nM
Fc1cccc(CC2=N[C@H](c3ccccc3)[C@H](c3ccccc3)N2)c1F | 930 nM

Further lines, results first:

IC50 | SMILES
70 nM | Clc1ccccc1CCC1=N[C@H](c2ccccc2)[C@H](c2ccccc2)N1
320 nM | c1ccc(C(CC2=N[C@H](c3ccccc3)[C@H](c3ccccc3)N2)c2ccccc2)cc1
70 nM | Cc1ccccc1CCC1=N[C@H](c2ccccc2)[C@H](c2ccccc2)N1
320 nM | Cc1ccccc1CC1=N[C@H](c2ccccc2)[C@H](c2ccccc2)N1
110 nM | C[C@H](C1=N[C@H](c2ccccc2)[C@H](c2ccccc2)N1)c1ccccc1
> 1000 nM | c1ccc([C@H]2C[C@@H]2C2=N[C@H](c3ccccc3)[C@H](c3ccccc3)N2)cc1
610 nM | c1ccc(CCCCC2=N[C@H](c3ccccc3)[C@H](c3ccccc3)N2)cc1
160 nM | Clc1ccccc1CC1=N[C@H](c2ccccc2)[C@H](c2ccccc2)N1
570 nM | CC(Cc1ccccc1)C1=N[C@H](c2ccccc2)[C@H](c2ccccc2)N1 (some centres not stated)
30 nM | C[C@@H](CC1=N[C@H](c2ccccc2)[C@H](c2ccccc2)N1)c1ccccc1
10 nM | CC(C)(CC1=N[C@H](c2ccccc2)[C@H](c2ccccc2)N1)c1ccccc1
830 nM | COc1ccccc1CCC1=N[C@H](c2ccccc2)[C@H](c2ccccc2)N1
80 nM | c1ccc(CCC2=N[C@H](c3ccccc3)[C@H](c3ccccc3)N2)cc1
540 nM | c1ccc(CCCC2=N[C@H](c3ccccc3)[C@H](c3ccccc3)N2)cc1
3800 nM | c1ccc(C2=N[C@@H](c3ccccc3)[C@@H](c3ccccc3)N2)cc1
580 nM | Fc1ccccc1CC1=N[C@H](c2ccccc2)[C@H](c2ccccc2)N1
160 nM | Fc1ccccc1CCC1=N[C@H](c2ccccc2)[C@H](c2ccccc2)N1
